Experimental data: ChEMBL document CHEMBL4732044, “Discovery of a promising agent IQZ23 for the treatment of obesity and related metabolic disorders” (Eur J Med Chem, 2020)
Calls of active or inactive are those of the source. The calls are words filed in the database; no cut-off is given here.

test system: 3T3-L1; test: Lipid lowering activity in mouse 3T3-L1 cells assessed as reduction in adipogenic cocktail-induced triglyceride levels incubated for 6 days by GPO-POD assay; assay type: functional, cell-based; conditions: dose 1-5 µM, time 6.0 day
In short: (§1)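 Confluent 3T3-L1 cells were treated from day 0 in cocktail (IBMX, dexamethasone, insulin) for 3 days, then re-dosed in insulin medium for 3 more days. For dose–response, concentrations were 0–10 µM (0.01, 0.1, 0.3, 1, 3, 10). On day 6, cells were lysed in 0.2% Triton X-100 and TG was measured by GPO-POD and normalized to BCA protein as % of control. EC50 was fitted from the dose–response. N = 4.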

Row | Compound | Activity
1 | Cc1c(-c2nc(NCCN(C)C)c3ccccc3n2)[nH]c2ccccc12 | Dose-dependent effect
2 | Cc1c(-c2nc(NCCCN3CCCC3)c3ccccc3n2)sc2ccccc12 | Dose-dependent effect
3 | O=Cc1c(-c2nc(OCCN3CCCC3)c3ccccc3n2)[nH]c2ccccc12 | Dose-dependent effect
4 | COc1ccc2[nH]c(-c3nc(NCCN(C)C)c4ccccc4n3)c(C=O)c2c1 | Dose-dependent effect
5 | Cc1c(-c2nc(NCCCN(C)C)c3ccccc3n2)sc2ccccc12 | Dose-dependent effect
6 | Cc1c(-c2nc(OCCCCN(C)C)c3ccccc3n2)oc2ccccc12 | Dose-dependent effect
7 | Cc1c(-c2nc(OCCN(C)C)c3ccccc3n2)oc2ccccc12 | Dose-dependent effect
8 | Cc1c(-c2nc(OCCN3CCCC3)c3ccccc3n2)oc2ccccc12 | Dose-dependent effect
9 | CN(C)CCCCOc1nc(-c2[nH]c3ccccc3c2C=O)nc2ccccc12 | Dose-dependent effect
10 | CCN(CC)CCCCNc1nc(-c2[nH]c3ccccc3c2C=O)nc2ccccc12 | Dose-dependent effect
11 | CCN(CC)CCSc1nc(-c2[nH]c3ccccc3c2C=O)nc2ccccc12 | Dose-dependent effect
12 | Cc1c(-c2nc(NCCN(C)C)c3ccccc3n2)sc2ccccc12 | Dose-dependent effect
13 | Cc1c(-c2nc(NCCN3CCCC3)c3ccccc3n2)[nH]c2ccccc12 | Dose-dependent effect
14 | CCN(CC)CCCCNc1nc(-c2[nH]c3ccccc3c2C)nc2ccccc12 | Dose-dependent effect
15 | CN(C)CCCCNc1nc(-c2oc3ccccc3c2C=O)nc2ccccc12 | Dose-dependent effect
16 | Cc1c(-c2nc(NCCN3CCCC3)c3ccccc3n2)sc2ccccc12 | Dose-dependent effect

Row | Compound | Activity
17 | Cc1c(-c2nc(OCCCN(C)C)c3ccccc3n2)oc2ccccc12 | Dose-dependent effect
18 | CN(C)CCCNc1nc(-c2oc3ccccc3c2C=O)nc2ccccc12 | Dose-dependent effect
19 | Cc1c(-c2nc(NCCCN3CCCC3)c3ccccc3n2)[nH]c2ccccc12 | Dose-dependent effect
20 | CN(C)CCSc1nc(-c2[nH]c3ccccc3c2C=O)nc2ccccc12 | Dose-dependent effect
21 | COc1ccc2[nH]c(-c3nc(NCCCN4CCCC4)c4ccccc4n3)c(C=O)c2c1 | Dose-dependent effect
22 | Cc1c(-c2nc(NCCCCN3CCCC3)c3ccccc3n2)sc2ccccc12 | Dose-dependent effect
23 | CN(C)CCCOc1nc(-c2[nH]c3ccccc3c2C=O)nc2ccccc12 | Dose-dependent effect
24 | O=Cc1c(-c2nc(NCCN3CCCC3)c3ccccc3n2)oc2ccccc12 | Dose-dependent effect
25 | CN(C)CCOc1nc(-c2[nH]c3ccccc3c2C=O)nc2ccccc12 | Dose-dependent effect
26 | CN(C)CCNc1nc(-c2oc3ccccc3c2C=O)nc2ccccc12 | Dose-dependent effect
27 | Cc1c(-c2nc(NCCCN(C)C)c3ccccc3n2)[nH]c2ccccc12 | Dose-dependent effect
28 | COc1ccc2[nH]c(-c3nc(NCCCN(C)C)c4ccccc4n3)c(C=O)c2c1 | Dose-dependent effect
29 | Cc1c(-c2nc(NCCCCN(C)C)c3ccccc3n2)[nH]c2ccccc12 | Dose-dependent effect
30 | CCN(CC)CCNc1nc(-c2[nH]c3ccccc3c2C)nc2ccccc12 | Dose-dependent effect
31 | Cc1c(-c2nc(OCCCN3CCCC3)c3ccccc3n2)oc2ccccc12 | Dose-dependent effect
32 | O=Cc1c(-c2nc(OCCCN3CCCC3)c3ccccc3n2)[nH]c2ccccc12 | Dose-dependent effect

test system: 3T3-L1; test: Lipid lowering activity in mouse 3T3-L1 cells assessed as reduction in adipogenic cocktail-induced triglyceride levels at 1 to 5 uM incubated for 6 days by GPO-POD assay relative to control; assay type: functional; conditions: dose 1-5 µM, time 6.0 day; in short: as §1

Row | Compound | Activity
33 | Cc1c(-c2nc(NCCN(C)C)c3ccccc3n2)[nH]c2ccccc12 | Active
34 | Cc1c(-c2nc(NCCCN3CCCC3)c3ccccc3n2)sc2ccccc12 | Active
35 | Cc1c(-c2nc(NCCCN(C)C)c3ccccc3n2)sc2ccccc12 | Active
36 | Cc1c(-c2nc(OCCCCN(C)C)c3ccccc3n2)oc2ccccc12 | Active
37 | Cc1c(-c2nc(OCCN(C)C)c3ccccc3n2)oc2ccccc12 | Active
38 | Cc1c(-c2nc(OCCN3CCCC3)c3ccccc3n2)oc2ccccc12 | Active
39 | Cc1c(-c2nc(NCCN(C)C)c3ccccc3n2)sc2ccccc12 | Active
40 | Cc1c(-c2nc(NCCN3CCCC3)c3ccccc3n2)[nH]c2ccccc12 | Active
41 | CCN(CC)CCCCNc1nc(-c2[nH]c3ccccc3c2C)nc2ccccc12 | Active
42 | Cc1c(-c2nc(NCCN3CCCC3)c3ccccc3n2)sc2ccccc12 | Active
43 | Cc1c(-c2nc(OCCCN(C)C)c3ccccc3n2)oc2ccccc12 | Active
44 | Cc1c(-c2nc(NCCCN3CCCC3)c3ccccc3n2)[nH]c2ccccc12 | Active
45 | Cc1c(-c2nc(NCCCCN3CCCC3)c3ccccc3n2)sc2ccccc12 | Active
46 | Cc1c(-c2nc(NCCCN(C)C)c3ccccc3n2)[nH]c2ccccc12 | Active
47 | Cc1c(-c2nc(NCCCCN(C)C)c3ccccc3n2)[nH]c2ccccc12 | Active
48 | CCN(CC)CCNc1nc(-c2[nH]c3ccccc3c2C)nc2ccccc12 | Active
49 | Cc1c(-c2nc(OCCCN3CCCC3)c3ccccc3n2)oc2ccccc12 | Active
